In ChEMBL document CHEMBL1152628, “Synthesis and antioxidant properties of new chromone derivatives” (Bioorg Med Chem, 2009) one finds IC50 and Activity data, which are given here for 12 molecules.

Molecules are shown by their SMILES. Calls of active or inactive are those of the source. The calls are words filed in the database; no cut-off is given here.

For orientation: IC50 means the concentration at which inhibition is half-maximal.

Assay [1] is described as follows: Antioxidant activity assessed as singlet oxygen scavenging activity by fluorescent rhodamine formation assay. The assay is classed as functional. In short, it runs like this: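 Singlet oxygen scavenging monitored as inhibition (%) of 1O2-induced oxidation of non-fluorescent dihydrorhodamine to fluorescent rhodamine. Ascorbic acid was the positive control. IC50 given as mean ± SE, five experiments in triplicate.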

Assay [2] is described as follows: Antioxidant activity assessed as nitric oxide scavenging activity by fluorescent triazofluorescein formation assay. The assay is classed as functional. In a few lines:
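NO scavenging measured as inhibition (%) of NO-induced oxidation of non-fluorescent DAF-2 to fluorescent triazolofluorescein. Rutin was the positive control. IC50 given as mean ± SE, five experiments in triplicate.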

Assay [3] is described as follows: Reducing activity assessed as reduction of ferric ion by reducing power assay. In short, it runs like this: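 Compounds in 1:4 water/DMSO were mixed with 0.2 M phosphate buffer pH 6.6 and 1% w/v K3Fe(CN)6, then held 20 min at 50 °C. After 10% w/v TCA and centrifugation (10 min, 3000 g), the supernatant was diluted with water plus 0.1% w/v FeCl3 and read at 700 nm. Ascorbic acid was the positive control. Values are mean ± SE of triplicates.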

The nature of assay [4]: Antioxidant activity assessed as hydrogen peroxide scavenging activity by lucigenin oxidation assay. The format is functional. In short, it runs like this: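 H2O2 scavenging followed as inhibition (%) of H2O2-induced lucigenin oxidation on a microplate reader. Ascorbic acid was the positive control. IC50 reported as mean ± SE from five experiments, each in triplicate.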

Assay [5] can be described thus: Antioxidant activity assessed as peroxyl radical scavenging activity by measuring oxygen radical absorbance capacity. The assay is classed as functional. More on the design: reference not given here.
A short description of assay [6]: Antioxidant activity assessed as peroxynitrite scavenging activity in presence of NaHCO3 by fluorescent rhodamine formation assay. The format is functional.
Assay [7] is described as follows: Antioxidant activity assessed as hypochlorous acid scavenging activity by fluorescent rhodamine formation assay. The format is functional. In short, it runs like this: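 Fluorescent assay of HOCl-induced dihydrorhodamine oxidation to rhodamine, with HOCl from 1% (m/v) NaOCl adjusted to pH 6.2 with 10% H2SO4. Lipoic acid was the positive control. IC50 (mean ± SE) comes from % inhibition, five experiments in triplicate.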

Assay [8] in a line: Antioxidant activity assessed as superoxide radical scavenging activity by NBT dye reduction assay. The assay is classed as functional. In a few lines:
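Superoxide generated by the NADH/PMS system. Scavenging read as inhibition (%) of O2•−-driven NBT reduction to diformazan at 560 nm. Tiron was the positive control. IC50 given as mean ± SE, five experiments in triplicate.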

A short description of assay [9]: Antioxidant activity assessed as peroxynitrite scavenging activity in absence of NaHCO3 by fluorescent rhodamine formation assay. The format is functional.
Assay [10] is described as follows: Iron chelating activity assessed as Fe(2+)-compound complex formation at 10 uM by UV-Vis absorption spectroscopy. The format is functional. In a few lines: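 Iron chelation checked from changes in the UV–vis spectrum (300–600 nm) of a 10 µM (final) compound solution in 20 mM phosphate buffer, pH 7.2. Fe(II) was added sequentially to 0, 2, 4, 6, 8, 10, 12, 14 and 16 µM.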

The nature of assay [11]: Antioxidant activity assessed as hydrogen peroxide scavenging activity at 1 mM by lucigenin oxidation assay. The assay is classed as functional.
The nature of assay [12]: Antioxidant activity assessed as hypochlorous acid scavenging activity at 200 uM by fluorescent rhodamine formation assay. The format is functional. In a few lines: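 HOCl was made by bringing 1% (m/v) NaOCl to pH 6.2 with 10% H2SO4. Scavenging was read as inhibition (%) of HOCl-induced oxidation of dihydrorhodamine to fluorescent rhodamine. Value given as mean % at the highest tested concentration (200 µM). Five experiments in triplicate.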

As for `CCCCCCc1c(-c2ccc(O)c(O)c2)oc2cc(O)cc(O)c2c1=O`, the IC50 in assay [1] came to 58.6 µM; in assay [2], 3.29 µM; in assay [4], 348 µM; in [6], 1.8 µM; in assay [7], 2.49 µM; in assay [8] it was 62.8 µM. In addition, in assay [9], the IC50 came to 1.48 µM. The result in assay [3] was Active. Further, the Activity in [5] is 2.
In the case of `O=S(=O)(O)c1cc(O)c(O)c(S(=O)(=O)O)c1` [TIRON], the IC50 in assay [8] is 288 µM.
Consider `O=c1c2ccccc2[se]n1-c1ccccc1` [EBSELEN], for which the IC50 in [6] was 5.27 µM; in [9] it was 1 µM.
Take `CCCCc1c(-c2ccc(O)c(O)c2)oc2cc(O)cc(O)c2c1=O`: the IC50 was found to be 61.8 µM in [1]; 2.72 µM in assay [2]; 502 µM in [4]; 1.24 µM in assay [6]; 1.45 µM in assay [7]; 51.8 µM in assay [8]. For the same molecule, the IC50 in [9] is 0.6 µM. The outcome in assay [3] was Active. Moreover, the Activity in [5] is 2.66.
`O=c1cc(/C=C/c2ccc(O)c(O)c2)oc2c(O)c(O)ccc12`: the IC50 in assay [1] amounted to 4.69 µM; in assay [2], 0.193 µM; in [4] it was 799 µM; in [6] it was 1.59 µM; in assay [7], 67.2 µM; in [8], 17.8 µM. Moreover, in assay [9], the IC50 amounted to 0.85 µM. Besides, the result in assay [3] and in [10] was Active. For the same molecule, the Activity in assay [5] was found to be 2.58.
Take `C[C@@H]1O[C@@H](OC[C@H]2O[C@@H](Oc3c(-c4ccc(O)c(O)c4)oc4cc(O)cc(O)c4c3=O)[C@H](O)[C@@H](O)[C@@H]2O)[C@H](O)[C@H](O)[C@H]1O` [RUTIN]: the IC50 in assay [2] is 1.17 µM.
As for `O=C(c1ccc(O)c(O)c1)c1c(-c2ccc(O)c(O)c2)oc2cc(O)cc(O)c2c1=O`, the IC50 in assay [1] worked out at 43 µM; in assay [2], 3.62 µM; in assay [4] it was 367 µM; in assay [6], 1.97 µM; in [7], 2.29 µM; in [8], 19.5 µM. The IC50 in assay [9] turned out to be 0.66 µM. The result in [3] was Active. Moreover, the Activity in [5] came to 4.32.
For `COc1ccc2c(=O)cc(/C=C/c3ccc(O)c(O)c3)oc2c1OC`, the IC50 in assay [1] was 7.97 µM; in assay [2] it was 0.368 µM; in assay [4], 702 µM; in [6], 0.93 µM; in assay [7] it was 4.67 µM; in assay [8] it was 20.8 µM. In [9], the IC50 amounted to 1.21 µM. Moreover, the outcome in [3] and in [10] was Active. Also, in assay [5], the Activity stood at 2.74.
`O=C(O)CCCCC1CCSS1` (stereo not drawn) [LIPOIC ACID, ALPHA]: the IC50 in assay [7] was determined as 1.95 µM.
As for `CCCCCCCCCCc1c(-c2ccc(O)c(O)c2)oc2cc(O)cc(O)c2c1=O`, the IC50 in assay [1] came to 7.9 µM; in assay [2], 4.85 µM; in assay [4], 236 µM; in assay [6], 1.82 µM; in [7] it was 1.7 µM; in assay [8], 78 µM. The IC50 in [9] was 0.83 µM. In assay [5], the Activity came to 1.63.
On to `O=C1O[C@H]([C@@H](O)CO)C(O)=C1O` [ASCORBIC ACID], for which the IC50 is 10.2 µM in [1] and 567 µM in assay [4]. In assay [3], the result was Active. In addition, the Activity in assay [5] worked out at 0.405.
Turning to `COc1ccc(/C=C/c2cc(=O)c3ccc(O)c(O)c3o2)cc1OC`, the IC50 is 9.95 µM in assay [1]; 0.254 µM in assay [2]; 2.08 µM in [6]; 26 µM in [8]; 0.59 µM in [9]. The results for the Activity in assay [11], in assay [12] and in assay [5] were 31%, 47% and 1.4, respectively. The result in assay [3] and in assay [10] was Active.
